From ChEMBL document CHEMBL1131106, “Synthesis and characterization of heteroarotinoids demonstrate structure specificity relationships” (J Med Chem, 1998)

Key:
[1] = target: T1, Retinoic acid receptor beta (Homo sapiens, UniProt P10826); experiment: Transcriptional activation in CV-1 cells expressing RAR-beta receptor; format: cell-based
T1 sequence (P10826 whole entry): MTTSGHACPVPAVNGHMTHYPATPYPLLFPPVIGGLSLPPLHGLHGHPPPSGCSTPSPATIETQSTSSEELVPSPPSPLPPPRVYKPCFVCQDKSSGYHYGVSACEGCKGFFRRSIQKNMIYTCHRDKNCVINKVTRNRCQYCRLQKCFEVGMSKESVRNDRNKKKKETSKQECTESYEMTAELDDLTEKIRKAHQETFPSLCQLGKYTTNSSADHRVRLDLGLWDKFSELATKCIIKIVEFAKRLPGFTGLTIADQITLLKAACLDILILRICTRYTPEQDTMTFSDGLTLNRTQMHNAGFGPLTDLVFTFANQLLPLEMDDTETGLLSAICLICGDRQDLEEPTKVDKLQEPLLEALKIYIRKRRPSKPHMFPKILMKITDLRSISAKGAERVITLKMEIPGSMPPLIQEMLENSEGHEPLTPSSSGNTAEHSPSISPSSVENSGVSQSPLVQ
How it was run: (§1)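 CV-1 cells co-transfected by calcium phosphate with receptor expression plasmid, luciferase reporter MTV-TREp-LUC (two TRE-palindromic copies; RAR assays), β-galactosidase internal control plasmid and pGEM carrier. Incubated 40 h with or without various retinoid concentrations. Luciferase read in extracts, normalized to β-galactosidase. Triplicate. Activity normalized to 9-cis-retinoic acid; EC50 = concentration giving 50% maximal response.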

[2] = target: T2, Retinoic acid receptor alpha (Homo sapiens, UniProt P10276); experiment: Transcriptional activation in CV-1 cells expressing RAR-alpha receptor; format: cell-based; how it was run: as §1
T2 sequence (P10276 whole entry): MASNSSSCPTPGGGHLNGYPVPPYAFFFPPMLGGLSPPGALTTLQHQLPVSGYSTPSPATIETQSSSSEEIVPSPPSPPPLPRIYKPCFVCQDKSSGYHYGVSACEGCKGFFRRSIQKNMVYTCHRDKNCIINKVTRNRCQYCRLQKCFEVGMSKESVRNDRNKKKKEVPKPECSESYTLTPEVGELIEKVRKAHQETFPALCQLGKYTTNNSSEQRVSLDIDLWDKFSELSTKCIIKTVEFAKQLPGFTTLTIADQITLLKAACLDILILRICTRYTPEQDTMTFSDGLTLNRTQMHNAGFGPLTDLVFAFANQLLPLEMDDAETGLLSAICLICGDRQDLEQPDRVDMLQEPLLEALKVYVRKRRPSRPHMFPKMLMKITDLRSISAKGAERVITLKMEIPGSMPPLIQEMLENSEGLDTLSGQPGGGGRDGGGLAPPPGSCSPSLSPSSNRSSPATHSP

[3] = target: T3, Retinoic acid receptor gamma (Homo sapiens, UniProt P13631); experiment: Transcriptional activation in CV-1 cells expressing RAR-gamma receptor; format: cell-based; how it was run: as §1
T3 sequence (P13631 whole entry): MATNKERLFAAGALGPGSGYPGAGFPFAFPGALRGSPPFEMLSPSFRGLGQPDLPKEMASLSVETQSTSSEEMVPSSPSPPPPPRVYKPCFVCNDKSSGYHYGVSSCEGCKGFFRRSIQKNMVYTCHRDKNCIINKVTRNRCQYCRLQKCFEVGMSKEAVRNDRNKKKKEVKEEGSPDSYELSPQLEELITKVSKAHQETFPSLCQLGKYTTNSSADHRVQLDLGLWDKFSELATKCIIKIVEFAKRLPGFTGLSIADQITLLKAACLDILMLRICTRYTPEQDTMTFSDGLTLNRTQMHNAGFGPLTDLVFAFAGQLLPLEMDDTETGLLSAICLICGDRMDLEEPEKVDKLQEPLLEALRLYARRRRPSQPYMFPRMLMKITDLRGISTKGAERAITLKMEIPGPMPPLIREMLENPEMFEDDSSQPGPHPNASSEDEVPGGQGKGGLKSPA

[4] = target: T4, Retinoic acid receptor RXR-alpha (Homo sapiens, UniProt P19793); experiment: Transcriptional activation in CV-1 cells expressing RXR-alpha receptor;not active
T4 sequence (P19793 whole entry): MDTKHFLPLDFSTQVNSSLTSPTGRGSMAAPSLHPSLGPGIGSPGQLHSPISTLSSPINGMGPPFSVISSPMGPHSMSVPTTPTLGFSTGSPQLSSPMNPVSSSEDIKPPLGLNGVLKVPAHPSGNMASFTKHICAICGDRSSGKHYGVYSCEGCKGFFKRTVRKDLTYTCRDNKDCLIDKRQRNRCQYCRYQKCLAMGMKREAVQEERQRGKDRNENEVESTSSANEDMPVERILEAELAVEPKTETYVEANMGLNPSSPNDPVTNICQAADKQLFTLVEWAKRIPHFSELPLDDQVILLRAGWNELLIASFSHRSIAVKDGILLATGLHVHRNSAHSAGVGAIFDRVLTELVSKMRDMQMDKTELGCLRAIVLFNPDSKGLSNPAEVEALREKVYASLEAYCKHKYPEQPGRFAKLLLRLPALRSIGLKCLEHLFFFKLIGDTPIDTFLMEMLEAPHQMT

[5] = target: T4, Retinoic acid receptor RXR-alpha; experiment: Transcriptional activation in CV-1 cells expressing RXR-alpha receptor
[6] = target: T2, Retinoic acid receptor alpha; experiment: Transcriptional activation in CV-1 cells expressing RAR-alpha receptor; Not active; format: cell-based; how it was run: as §1

| Compound | EC50 [1] [nM] | EC50 [2] [nM] | EC50 [3] [nM] | EC50 [4] | EC50 [5] [nM] | EC50 [6] |
| --- | --- | --- | --- | --- | --- | --- |
| C/C(=C\c1ccc(C(=O)O)cc1)c1ccc2c(c1)C(C)(C)CS2 | 18 | 420 | 30 | Not Active |  |  |
| C/C(=C\c1ccc(C(=O)O)cc1)c1ccc2c(c1)C(C)(C)CO2 | 320 | 2300 | 460 | Not Active |  |  |
| COC(=O)c1ccc(/C=C(\C)c2ccc3c(c2)C(C)(C)CCS3)cc1 | 110 | 620 | 84 | Not Active |  |  |
| C/C(=C\c1ccc(C(=O)O)cc1)c1ccc2c(c1)C(C)(C)CCO2 | 190 | 1100 | 200 | Not Active |  |  |
| CC(/C=C/C=C(\C)c1ccc2c(c1)C(C)(C)CS2)=C\C(=O)O | 1200 | 1000 | 8 |  | 2600 |  |
| CC(/C=C/C=C(\C)c1ccc2c(c1)C(C)(C)CO2)=C\C(=O)O | 770 | 800 | 230 |  | 2800 |  |
| CC(/C=C/C=C(\C)c1ccc2c(c1)C(C)(C)CCS2)=C\C(=O)O | 43 | 1400 | 12 |  | 2700 |  |
| COC(=O)c1ccc(/C=C(\C)c2ccc3c(c2)C(C)(C)CCO3)cc1 | 140 | 1100 | 330 | Not Active |  |  |
| CC(/C=C/C=C(\C)c1ccc2c(c1)C(C)(C)CCO2)=C\C(=O)O | 72 | 740 | 39 |  | 2800 |  |
| COC(=O)c1ccc(/C=C(\C)c2ccc3c(c2)C(C)(C)CO3)cc1 | 430 |  | 400 | Not Active |  | Not Active |
